One test relates to Erythrocyte. The test can be described thus: Hemolytic activity against human RBC after 1 hr. It counts as ADME, cell-based. The procedure, abridged:
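Human red blood cells exposed to test peptides at 0.003–10 μM, with melittin at 0.15–20 μM as the lysis positive control. IC50 given as mean ± SD of three biological replicates.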

For test [1], the system named is HFF-1. The test can be described thus: Cytotoxicity against human HFF1 after 24 hrs by MTT assay. It counts as cell-based. To be noted: HFF-1, 24 h. The procedure, abridged: (§1)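 Cells seeded at 3 × 10^3 per well and grown 24 h at 37 °C in 5% CO2. Media: HUVEC in 10% FBS/EBM-2 with supplements; HFF-1 in 15% FBS/DMEM; HT-29 and MDA-MB-231 in 10% FBS/DMEM; MM96L in 10% FBS/RPMI with 2 mM L-glutamine and 1 mM pyruvate. Switched to serum-free medium, then paclitaxel 0.00075–10 μM for 24 or 48 h. MTT added 3 h, formazan taken up in DMSO, A600. Triplicate; IC50 from sigmoidal fit.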
In general terms: Tetrazolium dyes change colour on reduction, which living cells bring about.

Test [2] deals with HUVEC. In words: Cytotoxicity against HUVEC after 24 hrs by MTT assay. Type of test: cell-based. To be noted: Homo sapiens. Summed up: as §1
The test system of test [3] is MM96L. In words: Cytotoxicity against human MM96L after 24 hrs by MTT assay. It counts as functional, cell-based. The procedure, abridged:
as §1

The test system of test [4] is MDA-MB-231. In words: Cytotoxicity against human MDA-MB-231 after 24 hrs by MTT assay. It counts as functional, cell-based. The following applies: MDA-MB-231, 24 h. Summed up:
as §1

The test system of test [5] is HT-29. The test can be described thus: Cytotoxicity against human HT-29 after 24 hrs by MTT assay. To be noted: HT-29, 24 h. Type of test: functional, cell-based. Summed up: as §1
The test system of test [6] is HT-29. The test can be described thus: Cytotoxicity against human HT-29 after 48 hrs by MTT assay. To be noted: HT-29, 48 h. Type of test: functional, cell-based. The procedure, abridged: as §1
The subject of test [7] is MM96L. The test can be described thus: Cytotoxicity against human MM96L after 48 hrs by MTT assay. Type of test: functional, cell-based. The procedure, abridged:
as §1

Test [8] has as its system MDA-MB-231. In words: cells. To be noted: Homo sapiens, MDA-MB-231, 48 h.
The test system of test [9] is HFF-1. In words: Cytotoxicity against human HFF1 after 48 hrs by MTT assay. It counts as cell-based. The following applies: HFF-1, 48 h. Summed up:
as §1

In test [10] the test system is HUVEC. The test can be described thus: Cytotoxicity against HUVEC after 48 hrs by MTT assay. Type of test: cell-based. The following applies: Homo sapiens. The procedure, abridged: as §1

Structures are written as SMILES. Positions of bridges follow the written chain, without caps; N, C: chain ends. Residues, ends and D or L forms follow the SMILES beside them.

In general, IC50 refers to the concentration that inhibits the measured activity by half. In the test with Erythrocyte, `CC[C@H](C)[C@H](NC(=O)CN)C(=O)NCC(=O)N[C@@H](C)C(=O)N[C@H](C(=O)N[C@@H](CC(C)C)C(=O)N[C@@H](CCCCN)C(=O)N[C@H](C(=O)N[C@@H](CC(C)C)C(=O)N[C@H](C(=O)N[C@H](C(=O)NCC(=O)N[C@@H](CC(C)C)C(=O)N1CCC[C@H]1C(=O)N[C@@H](C)C(=O)N[C@@H](CC(C)C)C(=O)N[C@H](C(=O)N[C@@H](CO)C(=O)N[C@@H](Cc1c[nH]c2ccccc12)C(=O)N[C@H](C(=O)N[C@@H](CCCCN)C(=O)N[C@@H](CCCNC(=N)N)C(=O)N[C@@H](CCCCN)C(=O)N[C@@H](CCCNC(=N)N)C(=O)N[C@@H](CCC(N)=O)C(=O)N[C@@H](CCC(N)=O)C(N)=O)[C@@H](C)CC)[C@@H](C)CC)[C@@H](C)O)[C@@H](C)O)C(C)C)C(C)C` [MELITTIN] came in with an IC50 of 0.96 µM.

Turning to `CC[C@H](C)[C@@H]1NC(=O)[C@H](Cc2ccc(O)cc2)NC(=O)[C@H](CO)NC(=O)C(N)C(=O)[C@H](CC(N)=O)NC(=O)[C@H](CCCCN)NC(=O)[C@H](CCCCN)NC(=O)[C@@H]2CSSC[C@@H]3NC(=O)[C@H](CCCCN)NC(=O)CNC(=O)[C@H](CCC(N)=O)NC(=O)[C@H](C(C)C)NC(=O)[C@@H]4CSSC[C@H](NC(=O)[C@H]([C@@H](C)O)NC(=O)[C@H](CSSC[C@H](NC1=O)C(=O)NCC(=O)N[C@@H](CCC(=O)O)C(=O)N[C@@H]([C@@H](C)O)C(=O)N4)NC(=O)CNC(=O)[C@@H]1CCCN1C(=O)[C@H]([C@@H](C)O)NC(=O)[C@H](Cc1ccc(O)cc1)NC3=O)C(=O)N[C@@H](CO)C(=O)N[C@@H](Cc1c[nH]c3ccccc13)C(=O)N1CCC[C@H]1C(=O)N[C@@H]([C@@H](C)CC)C(=O)N2` (stereo partly drawn), the IC50 is 2.1 µM in the test on HFF-1 [1]; 1.6 µM in the test with HUVEC [2]; 1.3 µM in the test with MM96L [3]; 0.95 µM in the test with MDA-MB-231 [4]; 5.9 µM in the test on HT-29 [5]; > 10 µM in the test with Erythrocyte.

`CC[C@H](C)[C@@H]1NC(=O)[C@@H]2CCCN2C(=O)[C@H](CCCCN)NC(=O)CNC(=O)[C@H](CC(N)=O)NC(=O)[C@H](CCCCN)NC(=O)[C@H](Cc2ccc(O)cc2)NC(=O)[C@H](CS)NC(=O)[C@H](CC(C)C)NC(=O)[C@H](C(C)C)NC(=O)[C@H](CCCNC(=N)N)NC(=O)[C@H](CCCCN)NC(=O)CNC(=O)[C@@H]2CSSC[C@@H]3NC(=O)[C@H]([C@@H](C)O)NC(=O)[C@H](CCC(=O)O)NC(=O)CNC(=O)[C@H](CSSC[C@H](NC(=O)CNC(=O)[C@@H]4CCCN4C(=O)[C@H]([C@@H](C)O)NC(=O)[C@H](Cc4ccc(O)cc4)NC(=O)[C@H](CS)NC(=O)[C@H](CCCCN)NC(=O)CNC(=O)[C@H](CC(C)C)NC(=O)[C@H](CC(C)C)NC3=O)C(=O)N[C@@H]([C@@H](C)O)C(=O)N2)NC1=O` (cyclo(CGETCLLGKCYTPGCTCGKRVLCYKNGKPI); disulfide 1-15, 5-17): the IC50 in the test on HFF-1 [1] was determined as 1.7 µM; in the test with HUVEC [2] it was 2.8 µM; with MM96L [3], 0.93 µM; in the test with MDA-MB-231 [4], 4.4 µM.

For the molecule `CC(=O)O[C@H]1C(=O)[C@@]2(C)[C@H]([C@H](OC(=O)c3ccccc3)[C@]3(O)C[C@H](OC(=O)[C@H](O)[C@@H](NC(=O)c4ccccc4)c4ccccc4)C(C)=C1C3(C)C)[C@]1(OC(C)=O)CO[C@@H]1C[C@@H]2O` [PACLITAXEL], the IC50 is 0.01 µM with HT-29 [6]; > 10 µM in the test with HFF-1 [1]; > 10 µM in the test with HUVEC [2]; > 10 µM in the test on MM96L [3]; > 10 µM in the test on MM96L [7]; 0.2 µM with MDA-MB-231 [4]. Also, the IC50 with MDA-MB-231 [8] was 0.001 µM; in the test on HT-29 [5], 0.07 µM; with HFF-1 [9] it was > 10 µM; in the test on HUVEC [10], > 10 µM.

As to `CC[C@H](C)[C@@H]1NC(=O)[C@@H]2CCCN2C(=O)[C@H](CC(C)C)NC(=O)CNC(=O)[C@H](CC(N)=O)NC(=O)[C@H](CCCCN)NC(=O)[C@H](Cc2ccc(O)cc2)NC(=O)[C@@H]2CSSC[C@@H]3NC(=O)[C@H](CCCCN)NC(=O)CNC(=O)[C@H](Cc4ccccc4)NC(=O)[C@H](C(C)C)NC(=O)[C@@H]4CSSC[C@H](NC(=O)[C@H](CO)NC(=O)[C@H](CSSC[C@H](NC1=O)C(=O)NCC(=O)N[C@@H](CCC(=O)O)C(=O)N[C@@H]([C@@H](C)O)C(=O)N4)NC(=O)CNC(=O)[C@@H]1CCCN1C(=O)[C@H]([C@@H](C)O)NC(=O)[C@H](CC(N)=O)NC3=O)C(=O)N[C@@H](CCCNC(=N)N)C(=O)N[C@@H](CCCNC(=N)N)C(=O)N1CCC[C@H]1C(=O)N[C@@H]([C@@H](C)CC)C(=O)N2` (cyclo(CGETCVFGKCNTPGCSCRRPICYKNGLPI); disulfide 1-15, 5-17, 10-22), the IC50 in the test on HFF-1 [1] was > 3 µM; in the test on HUVEC [2], > 3 µM; in the test with MM96L [3], > 3 µM; in the test on MDA-MB-231 [4] it was > 10 µM; in the test on HT-29 [5], > 10 µM; with Erythrocyte, > 10 µM.

Regarding `CC[C@H](C)[C@@H]1NC(=O)[C@@H]2CCCN2C(=O)[C@H](CC(C)C)NC(=O)CNC(=O)[C@H](CC(N)=O)NC(=O)[C@H](CCCCN)NC(=O)[C@H](Cc2ccc(O)cc2)NC(=O)[C@@H]2CSSC[C@@H]3NC(=O)[C@H](CCCCN)NC(=O)CNC(=O)[C@H](CC(C)C)NC(=O)[C@H](CC(C)C)NC(=O)[C@@H]4CSSC[C@H](NC(=O)[C@H](CO)NC(=O)[C@H](CSSC[C@H](NC1=O)C(=O)NCC(=O)N[C@@H](CCC(=O)O)C(=O)N[C@@H]([C@@H](C)O)C(=O)N4)NC(=O)CNC(=O)[C@@H]1CCCN1C(=O)[C@H]([C@@H](C)O)NC(=O)[C@H](Cc1ccc(O)cc1)NC3=O)C(=O)N[C@@H](CCCNC(=N)N)C(=O)N[C@@H](CCCNC(=N)N)C(=O)N1CCC[C@H]1C(=O)N[C@@H](C(C)C)C(=O)N2` (cyclo(CGETCLLGKCYTPGCSCRRPVCYKNGLPI); disulfide 1-15, 5-17, 10-22), the concentration for half-maximal inhibition (IC50) with HFF-1 [1] was 1.9 µM; in the test on HUVEC [2] it was 2.6 µM; with MM96L [3] it was 1.1 µM; in the test on MDA-MB-231 [4], 2.3 µM; with Erythrocyte, > 10 µM.

In the case of `CC[C@H](C)[C@@H]1NC(=O)[C@H](C)NC(=O)[C@H](CO)NC(=O)[C@H](CO)NC(=O)[C@H]([C@@H](C)CC)NC(=O)[C@@H]2CSSC[C@@H]3NC(=O)[C@H](C(C)C)NC(=O)[C@H](CCCCN)NC(=O)[C@H](CO)NC(=O)[C@H](CCCCN)NC(=O)[C@@H]4CSSC[C@H](NC(=O)[C@H](CO)NC(=O)[C@H](CCC(=O)O)NC(=O)CNC(=O)[C@H](CSSC[C@H](NC(=O)CNC1=O)C(=O)N[C@@H](CO)C(=O)N4)NC(=O)[C@@H]1CCCN1C(=O)[C@H]([C@@H](C)CC)NC(=O)CNC(=O)[C@H](CC(N)=O)NC(=O)[C@H](CCCNC(=N)N)NC(=O)[C@H](Cc1ccc(O)cc1)NC3=O)C(=O)N[C@@H](C(C)C)C(=O)N[C@@H](Cc1c[nH]c3ccccc13)C(=O)N[C@@H]([C@@H](C)CC)C(=O)N1CCC[C@H]1C(=O)N2` (cyclo(AIGCSCKSKVCYRNGIPCGESCVWIPCISS); disulfide 4-18, 6-22, 11-27), the IC50 with HFF-1 [1] worked out at 1.3 µM; in the test with HUVEC [2] it was 0.35 µM; in the test on MM96L [3], 0.65 µM; with MDA-MB-231 [4], 1.5 µM; in the test on HT-29 [5], 0.87 µM; in the test with Erythrocyte, 36 µM.

Source of the values: ChEMBL document CHEMBL4266037, “Discovery and Characterization of Cyclotides from Rinorea Species” (J Nat Prod, 2018).
